The results in this text go back to ChEMBL document CHEMBL4622994, “Facile Synthesis of Aminomethyl Phosphinate Esters as Serine Protease Inhibitors with Primed Site Interaction” (ACS Med Chem Lett, 2020).

The species entered for assay [1] is Bos taurus. The experiment in a line: Inhibition of bovine chymotrypsin assessed as ratio of Kinact to Ki using flurogenic substrate as chymotrypsin substrate 2 by fluorescence assay. The method in brief: (§1)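 Progress-curve inhibition kinetics for irreversible covalent inhibitors, fitted to a two-step model: reversible non-covalent binding, then irreversible reaction with the enzyme. kinact is the rate constant of the irreversible step at infinite inhibitor concentration. KI is the inhibitor concentration giving an observed rate constant of 1/2 kinact. The kinact/KI ratio expresses overall potency. Inhibitors were tested as diastereomer mixtures; the dilution series spanned 200 to 26.7 μM.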

Assay [2] in a line: Inhibition of bovine chymotrypsin using flurogenic substrate as chymotrypsin substrate 2 by fluorescence assay. Also noted: species or system Bos taurus. The essentials:
as §1

The species entered for assay [3] is Bos taurus. The experiment in a line: Inhibition of bovine chymotrypsin assessed as inactivation constant using flurogenic substrate as chymotrypsin substrate 2 by fluorescence assay. The method in brief:
as §1

The target in assay [4] is T1, Neutrophil elastase (Homo sapiens) (UniProt P08246).
T1 sequence (whole entry): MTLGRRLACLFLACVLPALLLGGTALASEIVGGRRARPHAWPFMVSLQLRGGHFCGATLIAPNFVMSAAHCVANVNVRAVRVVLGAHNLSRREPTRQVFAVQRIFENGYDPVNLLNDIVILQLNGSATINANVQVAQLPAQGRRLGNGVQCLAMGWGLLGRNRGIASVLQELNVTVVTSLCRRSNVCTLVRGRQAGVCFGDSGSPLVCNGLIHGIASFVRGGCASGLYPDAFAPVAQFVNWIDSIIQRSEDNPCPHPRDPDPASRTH
The experiment in a line: Inhibition of human neutrophil Elastase assessed as ratio of Kinact to Ki using flurogenic substrate as elastase substrate V by fluorescence assay. The essentials:
as §1

Assay [5] is filed under the species Sus scrofa. The experiment in a line: Inhibition of porcine pancreatic elastase assessed as ratio of Kinact to Ki using flurogenic substrate as elastase substrate V by fluorescence assay. The method in brief:
as §1

Another assay addresses T2, Neutrophil elastase (Homo sapiens, UniProt P08246).
T2 sequence (P08246 whole entry): T1 sequence (whole entry)
The experiment in a line: Inhibition of human neutrophil elastase using flurogenic substrate as elastase substrate V by fluorescence assay. The method in brief: as §1

Assay [6] concerns the target T1, Neutrophil elastase (Homo sapiens). The experiment in a line: Inhibition of human neutrophil Elastase assessed as inactivation constant using flurogenic substrate as elastase substrate V by fluorescence assay. The method in brief: as §1
The species named for assay [7] is Bos taurus. The experiment in a line: Inhibition of bovine chymotrypsin at 100 uM preincubated for 30 mins followed by FP-rhodamine addition measured after 30 mins by fluorescence assay. The method in brief:
(§2)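 Competitive activity-based protein profiling. Enzyme was treated with compound at 100 μM, or with DMSO control. Residual active enzyme was then labeled with the general serine hydrolase activity-based probe FP-rhodamine and detected by fluorescent labeling.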

Assay [8] deals with T3, Cathepsin G (Homo sapiens) (UniProt P08311).
T3 sequence (whole entry): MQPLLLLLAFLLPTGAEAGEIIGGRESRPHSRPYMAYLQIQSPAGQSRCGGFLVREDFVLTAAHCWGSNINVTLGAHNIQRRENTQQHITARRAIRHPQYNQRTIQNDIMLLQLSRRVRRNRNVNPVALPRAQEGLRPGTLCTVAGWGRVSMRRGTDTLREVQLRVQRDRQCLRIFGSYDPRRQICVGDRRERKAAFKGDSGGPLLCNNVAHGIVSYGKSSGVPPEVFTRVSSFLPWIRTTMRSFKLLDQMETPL
The experiment in a line: Inhibition of human cathepsin G at 100 uM preincubated for 30 mins followed by FP-rhodamine addition measured after 30 mins by fluorescence assay. The method in brief: as §2

The species entered for assay [9] is Sus scrofa. The settings on record: 100 uM.
The nature of assay [10]: Inhibition of porcine pancreatic elastase using flurogenic substrate as elastase substrate V by fluorescence assay. Also noted: species or system Sus scrofa. The essentials: as §1
For assay [11], the target named is T1, Neutrophil elastase (Homo sapiens). The experiment in a line: Inhibition of human neutrophil Elastase at 100 uM preincubated for 30 mins followed by FP-rhodamine addition measured after 30 mins by fluorescence assay. The essentials:
as §2

Molecules are shown by their SMILES. Activity calls are given as the source filed them. The calls are words filed in the database; no cut-off is given here.

As for `O=C(NC(Cc1ccccc1)P(=O)(Oc1ccccc1)Oc1ccccc1)OCc1ccccc1` (stereo not drawn), in the assay filed under Bos taurus [1], the Ratio turned out to be 8.1 ×10³ /M/s. In assay [2], this compound registered a Ki of 0.69 µM. Further, in the assay listed under Bos taurus [3], the Kinact was found to be 5.63 ×10⁻³ /s.

On to `CC(C)C(NC(=O)OCc1ccccc1)P(=O)(Oc1ccccc1)Oc1ccccc1` (stereo not drawn), for which the Ratio in assay [4] was found to be 200 M⁻¹ s⁻¹. For the same compound, the Ratio entry in the assay filed under Sus scrofa [5] was “inactive”. The compound further had a Ki at Neutrophil elastase of 2.96 µM. The Kinact in assay [6] came out at 0.59 ×10⁻³ /s.

For `CC(C)CC(NC(=O)OCc1ccccc1)P(=O)(Oc1ccccc1)C(C)(C)C` (stereo not drawn), the inhibition entry in the assay listed under Bos taurus [7] is “inactive”.

`CCCP(=O)(Oc1ccccc1)C(CC(C)C)NC(=O)OCc1ccccc1` (stereo not drawn): the Ratio in the assay filed under Bos taurus [1] was found to be 188 M⁻¹ s⁻¹. The compound also showed a Ki in assay [2] of 13 µM. Also, the Kinact in the assay listed under Bos taurus [3] is 2.44 ×10⁻³ /s. Moreover, the inhibition result in the assay filed under Bos taurus [7] was “Active”.

For `O=C(NC(Cc1ccccc1)P(=O)(Oc1ccccc1)c1ccccc1)OCc1ccccc1` (stereo not drawn), the inhibition entry (in assay [8]; in the assay listed under Bos taurus [7]) was “Active” throughout. Also, the Ratio in the assay listed under Bos taurus [1] amounted to 16.4 ×10³ /M/s. Moreover, affinity in assay [2] was put at a Ki of 1.4 µM. Further, the Kinact in the assay listed under Bos taurus [3] came to 23 ×10⁻³ /s.

Consider `CCCP(=O)(Oc1ccccc1)C(NC(=O)OCc1ccccc1)c1ccccc1` (stereo not drawn), for which the Ratio in the assay filed under Bos taurus [1] came out at 404 M⁻¹ s⁻¹. Further, the Ki in assay [2] came out at 14.5 µM. Further, the Kinact in the assay filed under Bos taurus [3] stood at 5.84 ×10⁻³ /s. The inhibition entry in the assay listed under Bos taurus [7] is “Active”.

Consider `O=C(NC(c1ccccc1)P(=O)(Oc1ccccc1)c1ccccc1)OCc1ccccc1` (stereo not drawn), for which the Ratio in the assay filed under Bos taurus [1] was determined as 3.4 ×10³ /M/s. For the same compound, the Ki in assay [2] worked out at 0.46 µM. The Kinact in the assay filed under Bos taurus [3] is 1.57 ×10⁻³ /s. Moreover, the inhibition entry in the assay listed under Bos taurus [7] is “Active”.

Turning to `CCCP(=O)(Oc1ccccc1)C(NC(=O)OCc1ccccc1)C(C)C` (stereo not drawn), the inhibition entry in the assay listed under Bos taurus [7] is “inactive”.

As for `CC(C)CC(NC(=O)OCc1ccccc1)P(=O)(Oc1ccccc1)c1ccccc1` (stereo not drawn), in the assay filed under Bos taurus [1], the Ratio stood at 978 M⁻¹ s⁻¹. Moreover, the affinity in assay [2], expressed as Ki, was 21.6 µM. In addition, in the assay listed under Bos taurus [3], the Kinact came out at 21.1 ×10⁻³ /s. The inhibition entry in the assay filed under Bos taurus [7] was “Active”.

For the compound `CC(C)(C)P(=O)(Oc1ccccc1)C(NC(=O)OCc1ccccc1)c1ccccc1` (stereo not drawn), the inhibition result in the assay filed under Bos taurus [7] was “inactive”.

Regarding `CC(C)C(NC(=O)OCc1ccccc1)P(=O)(Oc1ccccc1)c1ccccc1` (stereo not drawn), the inhibition result (in the assay listed under Sus scrofa [9]; in the assay filed under Bos taurus [7]; in assay [11]) was “Active” throughout. For the same compound, the Ki in assay [10] amounted to 132 µM; at Neutrophil elastase it was 51 µM; in assay [2], 7.42 µM.

With `CC(C)C(NC(=O)OCc1ccccc1)P(=O)(Oc1ccccc1)C(C)(C)C` (stereo not drawn), in the assay filed under Bos taurus [7], the inhibition result was “inactive”.
